Assay results of several laboratories.
Protocols differ between the studies behind these lines.
Target: Serine/threonine-protein kinase DCLK2 (DCLK2, Homo sapiens, UniProt Q8N568)
Sequence (Q8N568 1-766, as in one of the studies): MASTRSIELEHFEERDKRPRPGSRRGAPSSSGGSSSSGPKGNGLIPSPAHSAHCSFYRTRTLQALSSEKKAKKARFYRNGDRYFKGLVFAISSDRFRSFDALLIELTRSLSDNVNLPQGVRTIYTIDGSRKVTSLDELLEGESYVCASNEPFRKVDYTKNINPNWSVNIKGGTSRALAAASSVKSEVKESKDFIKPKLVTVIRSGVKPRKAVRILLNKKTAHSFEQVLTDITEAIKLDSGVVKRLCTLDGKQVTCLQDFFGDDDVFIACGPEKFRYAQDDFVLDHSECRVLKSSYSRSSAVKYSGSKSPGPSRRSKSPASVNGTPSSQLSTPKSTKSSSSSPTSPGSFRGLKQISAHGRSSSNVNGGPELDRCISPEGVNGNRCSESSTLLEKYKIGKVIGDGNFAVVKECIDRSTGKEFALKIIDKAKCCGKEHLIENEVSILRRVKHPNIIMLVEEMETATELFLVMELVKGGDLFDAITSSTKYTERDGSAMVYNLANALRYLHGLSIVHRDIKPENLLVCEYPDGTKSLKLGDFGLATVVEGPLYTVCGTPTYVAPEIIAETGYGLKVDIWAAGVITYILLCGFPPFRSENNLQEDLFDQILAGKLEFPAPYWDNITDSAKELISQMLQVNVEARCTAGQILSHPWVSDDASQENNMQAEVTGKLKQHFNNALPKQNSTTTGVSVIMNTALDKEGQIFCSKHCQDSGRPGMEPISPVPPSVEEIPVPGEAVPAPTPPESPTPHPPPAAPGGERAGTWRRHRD

SMILES	test	conditions	measurement	value
COc1ncccc1-c1cnn2ccc(N3CCN(C(=O)OC(C)C)CC3)nc12	binding, competition with immobilised ligand	1 µM	remaining binding	100%
COc1cc(Nc2ncc(F)c(Nc3ccc4c(n3)NC(=O)C(C)(C)O4)n2)cc(OC)c1OC	binding, competition with immobilised ligand	10 µM	inhibition	36%
Cn1cc(-c2cc(F)cc(N3CCn4c(cc5c4CCCC5)C3=O)c2CO)cc(Nc2ccc(N3CCN(C4COC4)CC3)cn2)c1=O	enzyme activity, inhibitor	0.1 µM	inhibition	10%
Cc1nn(C)cc1-c1nc2c(N3CCN(Cc4ccc(Cl)cc4)CC3)c(Cl)cnc2[nH]1	binding, competition with immobilised ligand	1 µM	remaining binding	100%
Cn1cc(-c2cccc(N3CCc4c(sc5c4CC(C)(C)C5)C3=O)c2CO)cc(Nc2ccncn2)c1=O	enzyme activity, inhibitor	1 µM	inhibition	3%
N#CC1(c2ccccn2)CCN(Cc2cc(C(=O)O)c(=O)n3ccccc23)CC1	cell-free assay, competition with immobilised ligand	1 µM	remaining binding	100%
CC(C)(C)c1cc(C=C(C#N)C#N)cc(Br)c1O	enzyme activity, inhibitor	0.5 µM	remaining activity	109%
Cn1cncc1[C@@](O)(COc1ccc(C#N)cc1-c1ccc(OC(F)(F)F)cc1)c1ccc(C#N)cc1	cell-free assay, competition with immobilised ligand	1 µM	remaining binding	100%
O=c1[nH]c2ccccc2n1C1CCN(Cc2ccc(-c3[nH]c4cc5ncnc5cc4nc3-c3ccccc3)cc2)CC1	cell-free assay	0.5 µM	remaining signal	107%
Nc1ncc(-c2nc(N3CCOCC3)nc(N3CCOCC3)n2)c(C(F)F)n1	binding, competition with immobilised ligand	10 µM	remaining binding	86%
